STAT3 act: activators of IL-6 induced STAT3 signaling | U3A cells, IL-6 STAT3-luciferase reporter, luminescence; 100% = signal with IL-6 EC80 alone | activation (% of control), % at 5.6 µM | AID 871 | 190,000 tested, 0.91% active;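 active = activation above the screen-wide mean of compound activation plus 3 SD, cut at about 130% in these data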;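 note: 0% = background luminescence of wells with medium and substrate only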
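Material: STAT3-luciferase reporter U3A cells. Controls: IL-6-treated wells, 100% activation. Read-out: % activation versus median of IL-6-stimulated wells. Probe or stimulus: IL-6 stimulus at 33 ng/mL final. Timing: compound 1 h, then IL-6 6 h at 37 °C. Signal: reporter luminescence signal.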
NF-kB neuron act: raises NF-kB expression in human neuronal cells | fold change at 12.5 µM | NF-kB reporter expression; stronger effect = higher value | 190,000 tested, 1.6% active; in the data active = fold change above about 3.3
STAT1 act: activators of IFN-gamma induced STAT1 signaling; NIH 3T3 STAT1-luciferase reporter, luminescence; 100% = IFN-gamma alone, no compound; activation (% of control), % at 5.5 µM; 200,000 tested, 2.6% active;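 active = activation above the screen-wide mean activation plus 3 SD, cut at about 130% in these data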;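 note: raw ratio to IFN-gamma control signal so 100% means no change and 0% no light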
STAT1 inh: inhibitors of IFN-gamma induced STAT1 signaling. NIH 3T3 STAT1-luciferase reporter, luminescence. inhibition, % at 5.5 µM. 200,000 tested, 0.35% active. AID 920;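 active = inhibition above a set limit, the mean inhibition across all tested compounds plus 3 SD, cut at about 34% in these data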;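 note: 0% = IFN-gamma with DMSO and 100% = IFN-gamma with 300 µM nifuroxazide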
APP 5'UTR act: APP 5'UTR luciferase reporter activation; SH-SY5Y APP 5'UTR luciferase reporter, luminescence; zero percent = DMSO vehicle wells; activation, % at 2 µM; 190,000 tested, 1% active; AID 1276;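 active = activation above a set limit, based on mean plus 3 SD of controls, cut at about 140% in these data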
Pf gamet viab: inhibitors of late stage P. falciparum gametocyte viability. AID 743093. inhibition, % at 10.9 µM. 150,000 tested, 0.065% active. P. falciparum stage V gametocytes, ATP luminescence, 24 h;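 active = inhibition above the mean plus 3 SD of compounds within the control limits, set per campaign, cut at about 38% in these data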;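 note: 0% = DMSO wells and 100% = medium only without gametocytes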
Numbers without * were called inactive; . = not tested or not shown. An excerpt weighted towards active compounds, which were near 3.9% of everything screened.

SMILES	STAT3 act	NF-kB neuron act	STAT1 act	STAT1 inh	APP 5'UTR act	Pf gamet viab
CN(C)/C=N/c1ncc(C(=O)c2ccccc2)s1	109	2.5	129*	-32	76	.
O=C1c2nccnc2C(=O)N1c1ccc(C(F)(F)F)cc1	104	1	101	-4	-16	.
O=C(CN1CCCCCC1)NN(Cc1ccccc1)c1ccccc1	.	.	.	.	.	-7
Cc1ccc(C(=O)Nc2nnc(SCC(=O)N3CCCc4ccccc43)s2)cc1	47	7.1*	82	20	59	7
O=C(Nc1ccc(-c2cn3ccsc3n2)cc1)C1CCCC1	74	4*	123	-25	127	2
O=C(N/N=C/c1ccc2c(c1)OCO2)c1ccc(Br)o1	111	3.5*	142*	-46	51	-4
N#C/C(=C\c1ccc(Sc2ccccc2)o1)c1nc2ccccc2[nH]1	109	1.7	107	-5	139*	-5
C/C(=N/NC(=O)CNC(=O)c1ccccn1)c1ccccc1	100	1.4	94	6	12	10
O=C(Nc1ccc(-c2nc3cccnc3s2)cc1)c1ccc(Br)o1	90	2.3	131*	-35	33	.
O=c1c2c3c(sc2ncn1/N=C/c1ccc([N+](=O)[O-])o1)CCCC3	111	4*	96	4	-19	.
COc1ccc(C(=O)NC=C2C(=O)OC(C)(C)OC2=O)cc1	100	1.2	103	-3	-1	10
O=C(COC(=O)c1cccs1)c1ccc2c(c1)OCCO2	55	3.1	96	17	134	3
COC(=O)c1ccc(COn2nnc3ccccc32)cc1	89	5.4*	127	-29	200*	-6
O=C(Nc1nc2c(s1)CCCC2)c1cccs1	52	5.7*	146*	-50	198*	-3
COc1cccc(CC2(CO)CCCN(Cc3sc(N4CCCC4)nc3Cl)C2)c1 (stereo not given)	103	0.75	101	-3	8	15
COc1ccccc1N(C)S(=O)(=O)c1ccc(C(=O)Nc2nc(C)cs2)cc1	97	0.78	96	3	-5	-16
CCc1nc(Nc2ccncc2)c2oc3ccccc3c2n1	97	3.6*	86	15	27	.
Cc1c(C(=O)Nc2ccc3c(c2)OCCO3)sc2nc(-c3ccccc3)cn12	59	0.34	69	34*	-11	.
O=C(NC1=NCCS1)c1cc(-c2ccc(-c3ccccc3)cc2)nc2ccccc12	105	1.3	135*	-39	67	-3
O=C(CSc1nc2ccccc2o1)Nc1ccc(N2CCOCC2)c(Cl)c1	76	1.3	94	6	194*	-18
COc1cc(C(=O)Nc2ccc(N(C)C)cc2)cc(OC)c1OC	109	1.3	133*	-36	47	.
NCCCCCc1cn(CC(=O)NCCCCCCCCCCC(=O)N2CCNCC2)nn1	.	.	.	.	.	31
CCCCOC(=O)C(C)Sc1n[nH]c(=O)[nH]c1=O (stereo not given)	104	0.99	97	2	12	-11
Cc1c(C(c2ccccc2Br)c2c(C)n(C)n(-c3ccccc3)c2=O)c(=O)n(-c2ccccc2)n1C	.	.	.	.	.	-7
CCCC(=O)Oc1ccc(C2NC(=O)c3ccccc3O2)cc1OC (stereo not given)	.	.	.	.	.	-11
SMILES	STAT3 act	NF-kB neuron act	STAT1 act	STAT1 inh	APP 5'UTR act	Pf gamet viab
Cc1ccc(S(=O)(=O)n2nc(C)cc2C)cc1	94	1.3	101	-1	-10	12
O=C(O)Cn1nc(-c2ccccc2)cc1-c1ccccc1	.	.	.	.	.	-1
Oc1cccc2ccc(/C=C/c3c(F)cccc3Cl)nc12	120	5.4*	97	0	136*	.
FC(F)c1nnc2c(Cl)cc(C(F)(F)F)cn12	105	1.2	95	3	6	-6
O=C(Nc1cnn(Cc2ccc(F)cc2)c1)c1noc2c1CCCC2	95	1.6	129*	-34	59	3
COC(=O)c1sc(NC(=S)NC(=O)c2cccc(Br)c2)nc1C	.	.	.	.	.	5
COc1ccc(C(=O)NCCCc2ccccc2)cc1	.	.	.	.	.	-26
CC(=O)NC(=S)Nc1ccc(NC(=O)c2cccnc2Cl)cc1	.	.	.	.	.	4
CC(C)NC(=O)CN(C(=O)CCC(=O)Nc1nccs1)c1ccc(C(C)C)cc1	.	.	.	.	.	8
CC(C)N=C(NS(=O)(=O)c1ccccc1)C(Cl)(Cl)Cl	103	3	82	20	-12	.
CN1CCN(C(=S)c2ccc(-c3cccc(Cl)c3Cl)o2)CC1	114	2.6	144*	-50	124	18
COc1ccc(NC(=O)CSc2nnc(-c3cccs3)n2C)cc1OC	95	0.99	95	4	2	2
CCN1C(=O)/C(=C\C=C2/C=CC=CN2CC)SC1=S	118	2.2	134*	-38	48	.
CC1CCCC/C1=N\NC(=S)Nc1cccnc1 (stereo not given)	97	4.9*	102	-4	26	-5
CCc1ccc(-c2nc(CCl)cs2)cc1	95	2.6	147*	-52	48	18
C/C(O)=C(/C=Nc1ccccc1)C(=O)Nc1ccccc1	112	1.3	96	3	-11	.
Cc1c(C(=O)Nc2ccc(Cl)cc2)c2ccccn2c1CCc1ccncc1	110	1.2	89	13	-1	4
NC(=O)CC(NC(=O)Cc1ccc(Cl)cc1)c1ccc(NCCN2CCOCC2)c([N+](=O)[O-])c1 (stereo not given)	.	.	.	.	.	5
CC(C)(C)n1cnc2cc(NC(=O)c3cccs3)ccc21	89	4*	142*	-47	54	17
Fc1ccc(N/N=C/C=C/c2ccccc2)c(F)c1	99	2.3	137*	-41	54	.
O=C(NCC1COc2ccccc2O1)c1ccc(Cl)cc1 (stereo not given)	105	2.9	140*	-44	75	10
CC(=O)N1N=C(c2cccc([N+](=O)[O-])c2)OC1c1ccccc1Cl (stereo not given)	96	1.4	107	-8	22	.
O=CC1=C(c2ccccc2)Oc2ccccc2O1	.	.	.	.	.	-8
O=[N+]([O-])c1ccc(C2Nc3cccc4cccc(c34)N2)cc1	134*	0.87	103	-3	17	-18
O=C(c1cccc(C(F)(F)F)c1)N1CCc2c([nH]c3ccccc23)C1C(F)(F)F (stereo not given)	.	.	.	.	.	-12
SMILES	STAT3 act	NF-kB neuron act	STAT1 act	STAT1 inh	APP 5'UTR act	Pf gamet viab
CN(C)c1ccc(CNCc2cccnc2)cc1	.	.	.	.	.	-21
CC(Sc1nnc(NC2CCCCC2)s1)C(=O)Nc1ccc2c(c1)C(=O)c1ccccc1C2=O (stereo not given)	98	1.2	142*	-47	32	-1
O=C(Nc1ccc2c(c1)OCCO2)c1ccc2ccccc2n1	130	9.2*	137*	-42	220*	2
O=C(Nc1nc(-c2cccs2)cs1)C1=COCCO1	101	3.6*	149*	-54	88	4
O=C1CCC(=O)N1c1ccc(-c2nc3ccccc3s2)cc1	26	1.8	37	68*	107	7
Cc1ccc(-n2cc(CN3CCN(C(=O)c4ncn[nH]4)CC3)c(-c3ccc(F)cc3)n2)cc1	.	.	.	.	.	10

From PubChem
